Measured values reported in ChEMBL document CHEMBL1123012, “Ellipticine derivatives with an affinity to the estrogen receptor, an approach to develop intercalating drugs with a specific effect on the hormone-dependent breast cancer” (J Med Chem, 1985).

Experiments:
[1] = tested on: L1210; experiment: Lethal concentration required to reduce cloning efficiency of L1210 cell line to a factor of 0.37 after 24 hour exposure; type: cell-based; details: mouse, l1210, 24 h
[2] = tested on: L1210; experiment: The effective dose against L1210 cell growth; type: functional; details: Mus musculus, read-out: ED50 (the source's name)
Procedure, shortened: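 Exponentially growing L1210 cells (1 × 10^5/mL) in RPMI 1640 with 10% fetal calf serum, penicillin, streptomycin and 60 µM β-mercaptoethanol. Exposed to a range of drug concentrations in nonagitated suspension for 24 h at 37 °C, 5% CO2. Cells counted electronically; duplicate treated cultures compared with triplicate untreated controls. ED50 taken from percent inhibition plotted against log concentration.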

[3] = tested on: Calf thymus DNA; experiment: Inhibitory concentration against ethidium bromide binding to DNA; type: nucleic-acid assay; details: Bos taurus
Procedure, shortened: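 Fluorometric competition with ethidium bromide bound to sonicated calf thymus DNA, 20 °C, 0.02 M sodium acetate pH 5.5. Final DNA 2.5 × 10^-6 M (base pairs), ethidium 5 × 10^-6 M; competitor added in portions. Excitation 546 nm, emission 590 nm. Bound ethidium per base pair plotted vs rf (competitor/DNA bp). rf50 taken at 50% displacement of bound ethidium.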

SMILES | EC50 [2] | rf50 [3] | Co [1]
Cc1c2cc[n+](CCNC(=O)CC3(C)CC[C@H]4[C@@H]5CCc6cc(O)ccc6[C@H]5CC[C@@]43C)cc2c(C)c2c1[nH]c1ccccc12.[Br-] (stereo partly specified) | 0.5 µM | 1.5 | 0.15 µM
COc1ccc2[nH]c3c(C)c4cc[n+](CC(=O)NCCCCCNCCOc5ccc(/C(=C(/Cl)c6ccccc6)c6ccccc6)cc5)cc4c(C)c3c2c1 | – | 0.86 | –
COc1ccc2[nH]c3c(C)c4cc[n+](CC(=O)NCCCCCN(CCOc5ccc(/C(=C(/Cl)c6ccccc6)c6ccccc6)cc5)C(=O)C[n+]5ccc6c(C)c7[nH]c8ccc(OC)cc8c7c(C)c6c5)cc4c(C)c3c2c1 | – | 10 | –
Cc1c2cc[n+](CC(=O)NCCCCCN(CCOc3ccc(/C(=C(/Cl)c4ccccc4)c4ccccc4)cc3)C(=O)C[n+]3ccc4c(C)c5[nH]c6ccc(O)cc6c5c(C)c4c3)cc2c(C)c2c1[nH]c1ccc(O)cc12.[Cl-].[Cl-] | 4 µM | 4.8 | > 10 µM
Cc1c2cc[n+](CC(=O)NCCCCCNCCOc3ccc(/C(=C(/Cl)c4ccccc4)c4ccccc4)cc3)cc2c(C)c2c1[nH]c1ccc(O)cc12.[Cl-] | 4 µM | 0.32 | > 10 µM

The next lines start with results.

EC50 [2] | rf50 [3] | SMILES | Co [1]
– | 20 | CCN(CC)CCOc1ccc(/C(=C(/Cl)c2ccccc2)c2ccccc2)cc1 | –
– | 20 | CCN(CC)CCOc1ccc(/C(=C(\Cl)c2ccccc2)c2ccccc2)cc1 | –
5 µM | 0.7 | COc1ccc2[nH]c3c(C)c4cc[n+](CC(=O)N(CCCCCN)CCOc5ccc(/C(=C(/Cl)c6ccccc6)c6ccccc6)cc5)cc4c(C)c3c2c1.[Cl-] | 9 µM
